A short description of experiment [1]: Inhibition of trypsin. In a few lines: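 Trypsin (0.0023 mg/mL final, 2.75 BAEE U) was added to 0.45 mM BAEE in 64 mM NaH2PO4 pH 7.6 at 25 °C. Compound was premixed with substrate from a 1:2 EtOH dilution series (final 4.5 × 10-4 to 6.8 × 10^-6 M), against an EtOH blank. N-benzoyl-L-arginine formation was read at 253 nm for 5 min, and the 0.5–2 min interval was analyzed.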

A short description of experiment [2]: Inhibition of trypsin at 10 uM.
Experiment [3] in a line: Inhibition of chymotrypsin at 10 uM.
Experiment [4] relates to Plasmodium falciparum. Put plainly: Antiparasitic activity against chloroquine-resistant Plasmodium falciparum W2 in microfluorimetric assay. In kind it is functional, organism-based.
Experiment [5] is described as follows: Cytotoxicity against mouse Neuro2a cells. The settings on record: N2a. In kind it is functional, cell-based.
Experiment [6] deals with Trypanosoma cruzi. Put plainly: Antiparasitic activity against Trypanosoma cruzi C4 clone. In kind it is functional, organism-based.
In experiment [7] the test system is Leishmania donovani. Nature of the experiment: Antiparasitic activity against Leishmania donovani LD-1S/MHOM/SD/00-strain 1S. Type of experiment: functional, organism-based.
The nature of experiment [8]: Inhibition of chymotrypsin. In a few lines: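 Spectrophotometric assay: 0.0025 mg/mL chymotrypsin (0.0086 U) with 0.53 mM BTEE in 38 mM Tris-HCl pH 7.8, 53 mM CaCl2, 0.5 mM HCl and 32% MeOH at 25 °C. Inhibitor (from MeOH dilutions, final 6.25 × 10-5 to 7.5 × 10^-9 M) was equilibrated with substrate before enzyme addition. Absorbance at 256 nm was followed for 5 min, and the 0.5–1.5 min interval was analyzed.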

The subject of experiment [9] is NCI-H460. Put plainly: Cytotoxicity against human H460 cells. Type of experiment: functional, cell-based.

IC50 and Activity data for 17 molecules are collected here from ChEMBL document CHEMBL1143074, “Symplocamide A, a potent cytotoxin and chymotrypsin inhibitor from the marine Cyanobacterium Symploca sp” (J Nat Prod, 2008).

Usually IC50 stands for the concentration that gives 50% inhibition. High values mean weaker potency in that assay, low ones greater potency in that assay.

Calls of active or inactive are those of the source. No cut-off for these calls is given here. Some results are limits rather than exact numbers.

As to `CC(C)C[C@@H](NC(=O)[C@H](O)COS(=O)(=O)O)C(=O)N[C@@H]1C(=O)N[C@@H](CCCNC(=N)N)C(=O)N[C@H]2CC[C@@H](O)N(C2=O)[C@@H](CC(C)C)C(=O)N(C)[C@@H](Cc2ccc(O)cc2)C(=O)N[C@@H](C(C)C)C(=O)O[C@@H]1C`, in experiment [1], it took 0.0096 µM to reach half-maximal inhibition (IC50).

Regarding `CC(C)[C@H](NC(=O)[C@@H](C)NC(=O)[C@H](CCCc1ccc(O)cc1)NC(=O)[C@H](O)CO)C(=O)N[C@@H]1C(=O)N[C@@H](CCc2ccc(O)cc2)C(=O)N[C@H]2CC[C@@H](O)N(C2=O)[C@@H]([C@@H](C)O)C(=O)N(C)[C@@H](Cc2ccc(O)c(Br)c2)C(=O)N[C@@H](C(C)C)C(=O)O[C@@H]1C`, the result in experiment [2] and in experiment [3] was inactive.

Consider `CCCC(=O)N[C@@H](CC(C)C)C(=O)N[C@@H](CCC(=O)O)C(=O)N[C@@H]1C(=O)N[C@@H](Cc2ccc(O)cc2)C(=O)N[C@H]2CC[C@@H](O)N(C2=O)[C@@H](C(C)C)C(=O)N(C)[C@@H](Cc2ccccc2)C(=O)N[C@@H]([C@@H](C)CC)C(=O)O[C@@H]1C`, for which the outcome in experiment [2] and in [3] was inactive.

As for `CC[C@H](C)[C@@H]1NC(=O)[C@H](Cc2ccc(OC)cc2)N(C)C(=O)[C@H]([C@@H](C)O)N2C(=O)[C@H](CC[C@H]2O)NC(=O)[C@H](CC(C)C)NC(=O)[C@@H](NC(=O)[C@H](CCC(N)=O)NC(=O)[C@@H]2CCC(=O)N2)[C@@H](C)OC1=O`, the result in [2] and in experiment [3] was inactive.

Take `CC[C@H](C)[C@@H]1NC(=O)[C@H](Cc2ccc(O)cc2)N(C)C(=O)[C@H]([C@@H](C)CC)N2C(=O)C(CCC2O)NC(=O)[C@H](CC(C)C)NC(=O)[C@@H]2C(OC1=O)C(C)CN2C(=O)[C@H](CCC(N)=O)NC(C)=O` (stereo in doubt; form 2): the outcome in experiment [2] and in [3] was inactive.

Take `CC[C@H](C)[C@@H]1NC(=O)[C@H](Cc2ccccc2)N(C)C(=O)[C@H]([C@@H](C)CC)N2C(=O)[C@H](CC[C@H]2O)NC(=O)[C@H](CCCNC(=N)N)NC(=O)[C@@H](NC(=O)[C@H](O)COS(=O)(=O)O)[C@@H](C)OC1=O` [CYANOPEPTOLIN S]: inhibition in [1] was half-maximal at 0.24 µM (IC50).

For `CC(C)[C@@H]1NC(=O)[C@H](Cc2ccc(O)cc2)N(C)C(=O)[C@H](Cc2ccccc2)N2C(=O)[C@H](CC[C@H]2O)NC(=O)[C@H](CCCNC(=N)N)NC(=O)[C@@H](NC(=O)[C@@H](O)COS(=O)(=O)O)[C@@H](C)OC1=O` [MICROPEPTIN 90], the outcome in experiment [3] was inactive. Moreover, the midpoint of inhibition in [1], the IC50, lay at 2.08 µM.

On to `CCCCCCCC(=O)N[C@@H](CCC(=O)O)C(=O)N[C@@H]1C(=O)N[C@@H](CCCCN)C(=O)N[C@H]2CC[C@@H](O)N(C2=O)[C@@H](CC(C)C)C(=O)N(C)[C@@H](Cc2ccc(O)cc2)C(=O)N[C@@H](C(C)C)C(=O)O[C@@H]1C` [MICROPEPTIN A], for which the outcome in [3] was inactive. The molecule also returned an IC50 in experiment [1] of 0.07 µM.

Consider `CCCCCC(=O)N[C@@H](CCC(=O)O)C(=O)N[C@@H]1C(=O)N[C@@H](CCCNC(=N)N)C(=O)N[C@H]2CC[C@@H](O)N(C2=O)[C@@H](CC(C)C)C(=O)N(C)[C@@H](Cc2ccc(O)cc2)C(=O)N[C@@H](C(C)C)C(=O)O[C@@H]1C` [MICROPEPTIN B], for which the outcome in [3] was inactive. In [1], this molecule had an IC50 of 0.26 µM.

As to `CC[C@H](C)[C@@H]1NC(=O)[C@H](Cc2ccc(O)cc2)N(C)C(=O)[C@H](Cc2ccccc2)N2C(=O)[C@H](CC[C@H]2O)NC(=O)[C@H](CCCNC(=N)N)NC(=O)[C@@H](NC(=O)[C@H](CC(=O)O)NC(C)=O)[C@@H](C)OC1=O` [MICROPEPTIN E1964], the result in [3] was inactive. The half-maximal inhibitory concentration (IC50) in [1] came to 4.36 µM.

With `CCCC(=O)N[C@@H](CC(=O)O)C(=O)N[C@@H]1C(=O)N[C@@H](CCCNC(=N)N)C(=O)N[C@H]2CC[C@@H](O)N(C2=O)[C@@H](Cc2ccccc2)C(=O)N(C)[C@@H](Cc2ccc(O)cc2)C(=O)N[C@@H]([C@@H](C)CC)C(=O)O[C@@H]1C` [MICROPEPTIN EI992], the result in experiment [3] was inactive. This molecule registered a half-maximal inhibitory concentration (IC50) in experiment [1] of 3.83 µM.

As to `CCCCCC(=O)N[C@@H](CC(=O)O)C(=O)N[C@@H]1C(=O)N[C@@H](CCCCN)C(=O)N[C@H]2CC[C@@H](O)N(C2=O)[C@@H]([C@@H](C)CC)C(=O)N(C)[C@@H](Cc2ccc(O)cc2)C(=O)N[C@@H](C(C)C)C(=O)O[C@@H]1C` [MICROPEPTIN SD944], in experiment [3], the result was inactive. This molecule had a concentration for half-maximal inhibition (IC50) in [1] of 8.47 µM.

On to `CCCCCC(=O)N[C@@H](CC(=O)O)C(=O)N[C@@H]1C(=O)N[C@@H](CCCNC(=N)N)C(=O)N[C@H]2CC[C@@H](O)N(C2=O)[C@@H]([C@@H](C)CC)C(=O)N(C)[C@@H](CC(=O)c2ccccc2N)C(=O)N[C@@H](C(C)C)C(=O)O[C@@H]1C` [MICROPEPTIN SD999], for which the result in experiment [3] was inactive. The half-maximal inhibitory concentration (IC50) in [1] worked out at 4 µM.

For `CCCCCC(=O)N[C@@H](CC(=O)O)C(=O)N[C@@H]1C(=O)N[C@@H](CCCNC(=N)N)C(=O)N[C@H]2CC[C@@H](O)N(C2=O)[C@@H]([C@@H](C)CC)C(=O)N(C)[C@@H](Cc2c[nH]c3ccccc23)C(=O)N[C@@H](C(C)C)C(=O)O[C@@H]1C` [MICROPEPTIN SF995], in experiment [3], the outcome was inactive. In [1], this molecule displayed an IC50 of 0.2 µM.

On to `CCCCCC(=O)N[C@@H](CCC(=O)O)C(=O)N[C@@H]1C(=O)N[C@@H](CCCCN)C(=O)N[C@H]2CC[C@@H](O)N(C2=O)[C@@H](Cc2ccccc2)C(=O)N(C)[C@@H](Cc2c[nH]c3ccccc23)C(=O)N[C@@H](C(C)C)C(=O)O[C@@H]1C` [MICROPEPTIN T2], for which the result in experiment [3] was inactive. In experiment [1], this molecule came in with a half-maximal inhibitory concentration (IC50) of 0.1 µM.

On to `CC[C@@H](C)[C@@H]1NC(=O)[C@H](Cc2ccccc2)N(C)C(=O)[C@H]([C@@H](C)CC)N2C(=O)[C@H](CC[C@H]2O)NC(=O)[C@H](CCCCN)NC(=O)[C@@H](NC(=O)[C@@H](CCc2ccccc2)NC(=O)[C@@H](COS(=O)(=O)O)OC)[C@@H](C)OC1=O` [OSCILLAPEPTIN F], for which, in [3], the outcome was inactive. Also, in [1], the half-maximal inhibitory concentration (IC50) is 0.18 µM.

Turning to `CCCC(=O)N[C@@H](CCC(N)=O)C(=O)N[C@@H]1C(=O)N[C@@H](CCCNC(N)=O)C(=O)N[C@H]2CC[C@@H](O)N(C2=O)[C@@H]([C@@H](C)CC)C(=O)N(C)[C@@H](Cc2ccc(OC)c(Br)c2)C(=O)N[C@@H](C(C)C)C(=O)O[C@@H]1C` [SYMPLOCAMIDE A], the IC50 in [4] was 0.95 µM; in [5] it was 0.029 µM; in [6], greater than 9.5 µM; in experiment [7] it was greater than 9.5 µM; in [8], 0.38 µM; in experiment [1], 80.2 µM. The same molecule displayed an IC50 in experiment [9] of 0.04 µM.
